The values below come from ChEMBL document CHEMBL1155469, “Peptide nucleic acids conjugated to short basic peptides show improved pharmacokinetics and antisense activity in adipose tissue” (J Med Chem, 2010).

Molecules are shown by their SMILES. Calls of active or inactive are those of the source. No cut-off for these calls is given here.

In one data set the test system is BCL1. Briefly: Inhibition of PTEN expression in mouse BCL1 cells after 62 hrs by Western blotting. As to conditions: BCL1, 62 h. Type of data set: functional, cell-based. An outline of the steps: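 BCL1 cells were grown in DMEM with 10% FBS at 37 °C, 5% CO2. Compound was delivered to 2×10^6 cells by electroporation (200 V, 1000 uF, 13 ohms), and cells were harvested 62 h later. Western blot of RIPA lysates used rabbit anti-PTEN and anti-CD40 (1:1000) with HRP secondary and ECL detection. PTEN was normalized to CD40. n=3, mean ± SD.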

The test system of data set [1] is Mus musculus. Briefly: Toxicity in Balb/C mouse assessed as change in serum triglyceride levels at 10 to 40 mg/kg, ip administered thrice a week for 2 weeks measured 48 hrs after last dose. In kind it is organism-based. On the set-up: dose 10-40 mg/kg, route intraperitoneal. The note with it: in vivo. In short, it runs like this: (§1)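 Male Balb/c mice, 6–8 wk, n=4/group, received compound i.p. in PBS (10 ul/g) 3x/wk for 2 wk. Body weight was monitored throughout. At 48 h after the last dose, mice were anesthetized with isoflurane and bled by cardiac puncture. Serum AST, ALT, BUN, bilirubin, glucose and triglycerides were compared with the saline group. ALT rise below 2x normal was counted as absent.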

Data set [2] deals with Mus musculus. Description: Toxicity in Balb/C mouse assessed as increase in spleen weight at 40 mg/kg, ip administered thrice a week for 2 weeks measured 48 hrs after last dose. Type of data set: organism-based. On the set-up: dose 40 mg/kg, route intraperitoneal. As to conditions: in vivo. In short, it runs like this: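 Male Balb/c mice, 6–8 wk, n=4/group, were dosed i.p. in PBS 3x/wk for 2 wk at 40 mg/kg. They were killed by cervical dislocation 48 h after the last dose. Spleen weight was taken at necropsy and compared with the saline-treated group.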

Data set [3] deals with Mus musculus. Description: Toxicity in Balb/C mouse assessed as change in body weight at 10 to 40 mg/kg, ip administered thrice a week for 2 weeks measured 48 hrs after last dose. On the set-up: dose 10-40 mg/kg, route intraperitoneal. In kind it is organism-based. As to conditions: in vivo. An outline of the steps:
as §1

For data set [4], the system named is Mus musculus. Description: Inhibition of PTEN expression in Balb/C mouse kidney at 10 to 40 mg/kg, ip administered thrice a week for 2 weeks measured 48 hrs after last dose.
For data set [5], the system named is Mus musculus. Briefly: Toxicity in Balb/C mouse assessed as change in serum bilirubin levels at 10 to 40 mg/kg, ip administered thrice a week for 2 weeks measured 48 hrs after last dose. On the set-up: dose 10-40 mg/kg, route intraperitoneal. The note with it: in vivo. In kind it is organism-based. In short, it runs like this:
as §1

Data set [6] deals with Mus musculus. Briefly: Toxicity in Balb/C mouse assessed as change in serum ALT levels at 10 to 40 mg/kg, ip administered thrice a week for 2 weeks measured 48 hrs after last dose. In kind it is organism-based. As to conditions: in vivo. On the set-up: dose 10-40 mg/kg, route intraperitoneal. An outline of the steps: as §1
Data set [7] relates to Mus musculus. Briefly: Inhibition of PTEN expression in Balb/C mouse white adipose tissue assessed as reduction of full length transcript at 10 to 40 mg/kg, ip administered thrice a week for 2 weeks measured 48 hrs after last dose […]. Type of data set: functional, organism-based.
The test system of data set [8] is Mus musculus. Briefly: Inhibition of PTEN expression in Balb/C mouse liver at 10 to 40 mg/kg, ip administered thrice a week for 2 weeks measured 48 hrs after last dose by Western blot analysis. In kind it is functional, organism-based. In short, it runs like this: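 Male Balb/c mice, 6–8 wk, n=4/group, dosed i.p. in PBS 3x/wk for 2 wk and killed 48 h after the last dose. Tissue was homogenized in RIPA buffer with protease inhibitors, and protein was measured by Lowry assay. Lysates were run on 10% PAGE and blotted to PVDF. Blots were probed with rabbit anti-PTEN (1:1000) and HRP anti-rabbit (1:2500), with ECL detection.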
In general terms: Immunoblotting shows a protein as a band on a membrane.

Data set [9] relates to Mus musculus. Briefly: Inhibition of PTEN expression in Balb/C mouse white adipose tissue assessed as upregulation of isoform lacking exon at 10 to 40 mg/kg, ip administered thrice a week for 2 weeks measured 48 hrs after last dose […]. Type of data set: functional, organism-based.
The test system of data set [10] is Mus musculus. Briefly: Toxicity in Balb/C mouse assessed as change in serum glucose levels at 10 to 40 mg/kg, ip administered thrice a week for 2 weeks measured 48 hrs after last dose. Type of data set: organism-based. On the set-up: dose 10-40 mg/kg, route intraperitoneal. As to conditions: in vivo. In short, it runs like this: as §1
Data set [11] deals with Mus musculus. Description: Toxicity in Balb/C mouse assessed as change in serum AST levels at 10 to 40 mg/kg, ip administered thrice a week for 2 weeks measured 48 hrs after last dose. In kind it is organism-based. As to conditions: in vivo. On the set-up: dose 10-40 mg/kg, route intraperitoneal. In short, it runs like this:
as §1

The test system of data set [12] is Mus musculus. Briefly: Toxicity in Balb/C mouse assessed as change in blood urea nitrogen levels at 10 to 40 mg/kg, ip administered thrice a week for 2 weeks measured 48 hrs after last dose. In kind it is organism-based. On the set-up: dose 10-40 mg/kg, route intraperitoneal. As to conditions: in vivo. In short, it runs like this: as §1

In turn, `Cc1cn(CC(=O)N(CCN)CC(=O)NCCN(CC(=O)NCCN(CC(=O)NCCN(CC(=O)NCCN(CC(=O)NCCN(CC(=O)NCCN(CC(=O)NCCN(CC(=O)NCCN(CC(=O)NCCN(CC(=O)NCCN(CC(=O)NCCN(CC(=O)NCCN(CC(=O)NCCN(CC(=O)NCCN(CC(=O)N[C@@H](CCCCN)C(N)=O)C(=O)Cn2cnc3c(=O)[nH]c(N)nc32)C(=O)Cn2cnc3c(N)ncnc32)C(=O)Cn2cnc3c(N)ncnc32)C(=O)Cn2cnc3c(N)ncnc32)C(=O)Cn2cnc3c(=O)[nH]c(N)nc32)C(=O)Cn2cnc3c(N)ncnc32)C(=O)Cn2cnc3c(=O)[nH]c(N)nc32)C(=O)Cn2cnc3c(N)ncnc32)C(=O)Cn2cc(C)c(=O)[nH]c2=O)C(=O)Cn2ccc(N)nc2=O)C(=O)Cn2ccc(N)nc2=O)C(=O)Cn2cnc3c(N)ncnc32)C(=O)Cn2ccc(N)nc2=O)C(=O)Cn2cc(C)c(=O)[nH]c2=O)c(=O)[nH]c1=O` had a concentration for half-maximal inhibition (IC50) in the data set with BCL1 of 3 µM.
Molecule `Cc1cn(CC(=O)N(CCNC(=O)CN(CCNC(=O)CN(CCNC(=O)CN(CCNC(=O)CN(CCNC(=O)CN(CCNC(=O)CN(CCN)C(=O)Cn2cnc3c(N)ncnc32)C(=O)Cn2cc(C)c(=O)[nH]c2=O)C(=O)Cn2cnc3c(N)ncnc32)C(=O)Cn2cnc3c(=O)[nH]c(N)nc32)C(=O)Cn2cc(C)c(=O)[nH]c2=O)C(=O)Cn2cc(C)c(=O)[nH]c2=O)CC(=O)NCCN(CC(=O)NCCN(CC(=O)NCCN(CC(=O)NCCN(CC(=O)NCCN(CC(=O)NCCN(CC(=O)NCCN(CC(=O)NCCN(CC(=O)N[C@@H](CCCCN)C(N)=O)C(=O)Cn2cnc3c(N)ncnc32)C(=O)Cn2cnc3c(=O)[nH]c(N)nc32)C(=O)Cn2cnc3c(N)ncnc32)C(=O)Cn2cc(C)c(=O)[nH]c2=O)C(=O)Cn2ccc(N)nc2=O)C(=O)Cn2ccc(N)nc2=O)C(=O)Cn2cnc3c(N)ncnc32)C(=O)Cn2ccc(N)nc2=O)c(=O)[nH]c1=O` yielded an IC50 with BCL1 of 3.2 µM.
Regarding `Cc1cn(CC(=O)N(CCNC(=O)CN(CCN)C(=O)Cn2ccc(N)nc2=O)CC(=O)NCCN(CC(=O)NCCN(CC(=O)NCCN(CC(=O)NCCN(CC(=O)NCCN(CC(=O)NCCN(CC(=O)NCCN(CC(=O)NCCN(CC(=O)NCCN(CC(=O)NCCN(CC(=O)NCCN(CC(=O)NCCN(CC(=O)NCCN(CC(=O)N[C@@H](CCCCN)C(N)=O)C(=O)Cn2cnc3c(N)ncnc32)C(=O)Cn2ccc(N)nc2=O)C(=O)Cn2cnc3c(N)ncnc32)C(=O)Cn2cc(C)c(=O)[nH]c2=O)C(=O)Cn2ccc(N)nc2=O)C(=O)Cn2cc(C)c(=O)[nH]c2=O)C(=O)Cn2cnc3c(N)ncnc32)C(=O)Cn2ccc(N)nc2=O)C(=O)Cn2cnc3c(N)ncnc32)C(=O)Cn2ccc(N)nc2=O)C(=O)Cn2cnc3c(=O)[nH]c(N)nc32)C(=O)Cn2cnc3c(N)ncnc32)C(=O)Cn2ccc(N)nc2=O)c(=O)[nH]c1=O`, the IC50 with BCL1 came out at 1 µM.
On to `Cc1cn(CC(=O)N(CCNC(=O)CN(CCNC(=O)CN(CCNC(=O)CN(CCNC(=O)CN(CCNC(=O)CN(CCNC(=O)CN(CCNC(=O)CN(CCNC(=O)CN(CCNC(=O)CN(CCNC(=O)CN(CCNC(=O)CN(CCNC(=O)[C@H](CCCCN)N(CCNC(=O)[C@H](CCCCN)NC(=O)[C@H](CCCCN)NC(=O)[C@H](CCCCN)NC(=O)[C@H](CCCCN)NC(=O)[C@H](CCCCN)NC(=O)[C@H](CCCCN)NC(=O)[C@H](CCCCN)NC(=O)[C@@H](N)CCCCN)C(=O)Cn2cc(C)c(=O)[nH]c2=O)C(=O)Cn2ccc(N)nc2=O)C(=O)Cn2cc(C)c(=O)[nH]c2=O)C(=O)Cn2cnc3c(N)ncnc32)C(=O)Cn2cnc3c(N)ncnc32)C(=O)Cn2ccc(N)nc2=O)C(=O)Cn2ccc(N)nc2=O)C(=O)Cn2cnc3c(N)ncnc32)C(=O)Cn2ccc(N)nc2=O)C(=O)Cn2cnc3c(N)ncnc32)C(=O)Cn2cc(C)c(=O)[nH]c2=O)C(=O)Cn2ccc(N)nc2=O)CC(=O)NCCN(CC(=O)NCCN(CC(=O)NCCN(CC(=O)N[C@@H](CCCCN)C(N)=O)C(=O)Cn2cnc3c(N)ncnc32)C(=O)Cn2cnc3c(=O)[nH]c(N)nc32)C(=O)Cn2ccc(N)nc2=O)c(=O)[nH]c1=O`, for which the Activity entry is recorded as “Non-toxic” in the data set on Mus musculus [1]; 145% in the data set on Mus musculus [2]; “Non-toxic” in the data set on Mus musculus [3]; “Non-toxic” in the data set with Mus musculus [5]; “Non-toxic” with Mus musculus [6]; “Non-toxic” with Mus musculus [10]. Besides, the Activity entry in the data set with Mus musculus [11] and in the data set on Mus musculus [12] was “Non-toxic” each time. Moreover, the inhibition entry in the data set with Mus musculus [4] and with Mus musculus [8] was “inactive” in each case. Besides, the result in the data set with Mus musculus [7] and in the data set on Mus musculus [9] was inactive.
On to `Cc1cn(CC(=O)N(CCNC(=O)CN(CCNC(=O)CN(CCNC(=O)CN(CCNC(=O)CN(CCN)C(=O)Cn2cnc3c(N)ncnc32)C(=O)Cn2cnc3c(=O)[nH]c(N)nc32)C(=O)Cn2cc(C)c(=O)[nH]c2=O)C(=O)Cn2cc(C)c(=O)[nH]c2=O)CC(=O)NCCN(CC(=O)NCCN(CC(=O)NCCN(CC(=O)NCCN(CC(=O)NCCN(CC(=O)NCCN(CC(=O)NCCN(CC(=O)NCCN(CC(=O)NCCN(CC(=O)NCCN(CC(=O)N[C@@H](CCCCN)C(N)=O)C(=O)Cn2cnc3c(N)ncnc32)C(=O)Cn2cnc3c(=O)[nH]c(N)nc32)C(=O)Cn2cnc3c(N)ncnc32)C(=O)Cn2cnc3c(=O)[nH]c(N)nc32)C(=O)Cn2cnc3c(N)ncnc32)C(=O)Cn2cc(C)c(=O)[nH]c2=O)C(=O)Cn2ccc(N)nc2=O)C(=O)Cn2ccc(N)nc2=O)C(=O)Cn2cnc3c(N)ncnc32)C(=O)Cn2ccc(N)nc2=O)c(=O)[nH]c1=O`, for which half-maximal inhibition in the data set with BCL1 (IC50) was put at 2.4 µM.
With `COCCO[C@@H]1[C@H](OP(=O)(S)OC[C@H]2O[C@@H](n3cc(C)c(=O)[nH]c3=O)C[C@@H]2OP(=O)(S)OC[C@H]2O[C@@H](n3cnc4c(N)ncnc43)[C@H](OCCOC)[C@@H]2OP(=O)(S)OC[C@H]2O[C@@H](n3cnc4c(=O)[nH]c(N)nc43)[C@H](OCCOC)[C@@H]2OP(=O)(S)OC[C@H]2O[C@@H](n3cnc4c(N)ncnc43)[C@H](OCCOC)[C@@H]2OP(=O)(S)OC[C@H]2O[C@@H](n3cnc4c(=O)[nH]c(N)nc43)[C@H](OCCOC)[C@@H]2OP(=O)(S)OC[C@H]2O[C@@H](n3cnc4c(N)ncnc43)[C@H](OCCOC)[C@@H]2OP(=O)(S)OC[C@H]2O[C@@H](n3cnc4c(N)ncnc43)[C@H](OCCOC)[C@@H]2OP(=O)(S)OC[C@H]2O[C@@H](n3cnc4c(N)ncnc43)[C@H](OCCOC)[C@@H]2OP(=O)(S)OC[C@H]2O[C@@H](n3cnc4c(=O)[nH]c(N)nc43)[C@H](OCCOC)[C@@H]2O)[C@@H](COP(=O)(S)O[C@H]2[C@@H](OCCOC)[C@H](n3ccc(N)nc3=O)O[C@@H]2COP(=O)(S)O[C@H]2[C@@H](OCCOC)[C@H](n3cnc4c(N)ncnc43)O[C@@H]2COP(=O)(S)O[C@H]2[C@@H](OCCOC)[C@H](n3ccc(N)nc3=O)O[C@@H]2COP(=O)(S)O[C@H]2C[C@H](n3cc(C)c(=O)[nH]c3=O)O[C@@H]2COP(=O)(S)O[C@H]2C[C@H](n3cc(C)c(=O)[nH]c3=O)O[C@@H]2COP(=O)(S)O[C@H]2C[C@H](n3cc(C)c(=O)[nH]c3=O)O[C@@H]2COP(=O)(S)O[C@H]2[C@@H](OCCOC)[C@H](n3cnc4c(=O)[nH]c(N)nc43)O[C@@H]2COP(=O)(S)O[C@H]2[C@@H](OCCOC)[C@H](n3cnc4c(N)ncnc43)O[C@@H]2COP(=O)(S)O[C@H]2C[C@H](n3cc(C)c(=O)[nH]c3=O)O[C@@H]2COP(=O)(S)O[C@H]2[C@@H](OCCOC)[C@H](n3cnc4c(N)ncnc43)O[C@@H]2CO)O[C@H]1n1ccc(N)nc1=O` (some centres not stated), inhibition in the data set on BCL1 was half-maximal at 2.2 µM (IC50).

For orientation: IC50 means the concentration that inhibits the measured activity by half. A high value points to weaker potency.
